Compound activity as filed in PubChem.
Most compounds without a hit are left out; they make up all but 2.4% or so of the library.
LGR2 antag – inhibitors of bursicon-induced Drosophila LGR2 receptor cAMP signaling. HEK293 LGR2, CRE-luciferase, bursicon-stimulated, 4 h. inhibition, % at 9.99 µM. 0.35% of 380,000 active. AID 720647;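 active means drop in luminescence signal, shown as inhibition above about 50% in the replicate tests, limit read from the data, passing the limit was not always enough; inconclusive means probably only some replicates passing the limit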;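 further: agonist challenge used bursicon conditioned medium at about half maximal strength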
rRNA inh HTS – inhibitors of bacterial rRNA selective over humanized ribosomes; AID 720706; 1.6% of 350,000 active; GFP signal change (wild-type ribosome), % (no concentration beside the values); E. coli WT GFP vs humanized-ribosome RFP mutants, fluorescence, 24 h; active compounds read low; DMSO median 0, no signal -100;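 active means significant combined selectivity score with lowered wild-type GFP, culture density cut under 30%, mutant RFP and density less affected; inactive means any of these conditions unmet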
E-sel inducer – E-selectin induction on HUVECs; activation, % at 7.58 µM; P16581; 0.37% of 260,000 active; HUVEC E-selectin immunofluorescence imaging; normalized: neutral wells 0, TNF-alpha wells 100;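 active means mean E-selectin-positive cell signal at least 10% of the positive control, reached in at least 60% of replicates, without over 20% cell loss; inconclusive means no rule given, readout overlaps actives, possibly toxicity-flagged; inactive means the rest, including those meeting only one limit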
Target sequence (P16581 whole entry, looked up): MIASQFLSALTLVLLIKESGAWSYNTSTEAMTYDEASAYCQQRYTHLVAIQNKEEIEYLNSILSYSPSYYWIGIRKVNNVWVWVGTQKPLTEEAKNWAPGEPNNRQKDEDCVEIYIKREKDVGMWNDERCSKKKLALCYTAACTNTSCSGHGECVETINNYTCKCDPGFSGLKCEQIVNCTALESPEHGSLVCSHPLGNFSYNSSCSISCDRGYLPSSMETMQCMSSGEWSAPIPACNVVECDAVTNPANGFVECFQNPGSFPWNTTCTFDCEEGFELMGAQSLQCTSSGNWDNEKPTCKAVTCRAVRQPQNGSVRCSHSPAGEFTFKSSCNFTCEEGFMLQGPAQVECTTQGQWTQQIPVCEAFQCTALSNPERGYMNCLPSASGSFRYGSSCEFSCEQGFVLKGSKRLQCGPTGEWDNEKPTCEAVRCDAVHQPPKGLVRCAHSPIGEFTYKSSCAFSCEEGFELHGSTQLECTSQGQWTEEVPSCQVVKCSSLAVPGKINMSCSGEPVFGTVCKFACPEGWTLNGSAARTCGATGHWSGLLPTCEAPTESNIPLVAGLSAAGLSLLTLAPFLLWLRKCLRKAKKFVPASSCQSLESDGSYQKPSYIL
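Read-out basis: % PE-positive cells; Test system: HUVEC primary endothelial cells; Technique: immunofluorescence imaging; Dosing: single-point compound dose.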
EWS-Fli inh – blocks EWS/Fli oncoprotein-driven transcription. A673 NR0B1-luciferase reporter, viability-normalised. inhibition, % at 12.6 µM. 0.67% of 350,000 active. AID 651661;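 active means mean inhibition of at least 50% after viability correction, with every replicate also passing that limit; inconclusive means mean reaches 50% but only one of two replicates passes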;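 further: firefly luciferase signal divided by Alamar Blue viability fluorescence both relative to DMSO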
* marks the source's active call; other numbers are inactive results; ? = inconclusive; · = no result shown.

SMILES | LGR2 antag | rRNA inh HTS | E-sel inducer | EWS-Fli inh
COc1ccc(S(=O)(=O)N2CCCCN3[C@H](CO)[C@H](c4ccc(-c5cccnc5)cc4)[C@@H]3C2)cc1 | 58* | -31 | 0 | ·
COc1ccccc1-c1cc2nc(-c3ccccc3)cc(N3CCN(C(=O)c4ccco4)CC3)n2n1 | 89* | 9 | 0 | -24
CCCNC(=O)C[C@@H]1CC[C@@H]2[C@H](COc3ccc(NC(=O)NCCC)cc3C(=O)N2C)O1 | 0 | 1 | 0 | ·
CS(=O)(=O)Nc1ccc2c(c1)[C@H]1C[C@@H](CC(=O)NC3CCCCC3)O[C@@H](CO)[C@H]1O2 | 13 | 1 | 0 | 3
CCC(=O)c1ccc(OCC(=O)NNC(=O)c2cc(C)oc2C)cc1 | 1 | 0 | 49* | 4
O=C(NCC[C@@H]1CC[C@@H](NC(=O)C2CCCCC2)[C@@H](CO)O1)c1cnccn1 | -6 | -2 | 0 | -2
COc1cc2ccccc2cc1C(=O)NC1CCCC1 | -73 | -21* | 0 | -71
CC(C)Cn1c(N)c(C(=O)COC(=O)/C=C/c2cccs2)c(=O)n(C)c1=O | 13 | -23* | 0 | 7
CC1CCCN(c2ncnc3c2cnn3-c2ccccc2)C1 (stereo unspecified) | 84* | -40 | 0 | 69*
O=C(C[C@H]1C=C[C@@H](NS(=O)(=O)c2ccccc2)[C@H](CO)O1)N1CCN(c2ccccc2)CC1 | -3 | -2 | 0 | -7
Cc1ccc(S(=O)(=O)NC(Cc2ccccc2)C(=O)O)cc1C (stereo unspecified) | -1 | -12 | 59* | 10
Cc1ccc2nc(NC(=O)CCCC(=O)O)sc2c1 | ? | 13 | 0 | 81*
Cc1ccc(C)c(N2CN(CCC3=CCCCC3)CNC2=S)c1 | 4 | -28* | 3 | 27
CC[C@H](C)Cc1cn([C@@H](CCCN=C(N)N)C(=O)NCCCCCCCCCCC(=O)N2CCNCC2)nn1 | -7 | -37* | 0 | -17
C[C@@H]1CN([C@H](C)CO)C(=O)c2cc(NS(C)(=O)=O)ccc2O[C@H]1CN(C)S(=O)(=O)c1ccc(Cl)cc1 | · | -1 | -4 | -1
COc1cccc(-c2ccc(C3[C@@H]4CN(C(=O)Cc5ccncc5)C[C@H]3N4)cc2)c1 (stereo partly specified) | -2 | 0 | 0 | 9
COc1ccc(NC(=O)Nc2ccc3c(c2)CC(=O)N([C@H](C)CO)C[C@@H](C)[C@H](CN(C)C(=O)Nc2c(C)noc2C)O3)cc1 | -1 | 3 | 0 | 3
O=C(c1ccc2c(c1)OCO2)N1CC(=O)N2[C@@H](CO)[C@H](c3ccc(C#Cc4ccccc4)cc3)[C@@H]2C1 | 21 | 5 | -1 | 7
COC(=O)CSc1ncnc2scc(-c3ccccc3)c12 | -6 | -50 | 0 | 4
Cc1noc(C)c1COc1ccccc1C(=O)N1CCN(S(=O)(=O)c2ccc(F)c(F)c2)CC1 | -4 | 2 | 94* | -3
CCC(=O)C1CCCN(C(=O)c2ccc3nc(-c4cccc(OC)c4)oc3c2)C1 (stereo unspecified) | -53 | -10 | 0 | ·
CCCCOc1cc(NCc2ccccc2)c2ncn(C(C)C)c2c1 | 68* | 2 | 0 | 11
CCn1c(C)cs/c1=N\S(=O)(=O)c1ccccc1 | 10 | -7 | 0 | 5
O=C(C[C@H]1CC[C@@H]2[C@H](COC[C@H](O)CN2C(=O)c2ccccc2F)O1)NCc1ccc(Cl)cc1 | -5 | -6 | 0 | 5
C[C@H](CO)N1C[C@H](C)[C@@H](CN(C)S(=O)(=O)c2cccs2)OCc2ccccc2-c2c(n(C)c3ccccc23)C1=O | 10 | -1 | 7 | 4
SMILES | LGR2 antag | rRNA inh HTS | E-sel inducer | EWS-Fli inh
CCCCCCOc1ccc(C(=O)NCCCn2ccnc2)cc1 | · | -50 | · | 24
COc1ccc2c3c(n(C)c2c1)[C@@H](CO)N(C(=O)NC(C)C)CC31CCN(C(C)=O)CC1 | -1 | 0 | 0 | 3
C[C@H](NC(=O)C[C@H]1CC[C@@H](NC(=O)Nc2ccc3c(c2)OCO3)[C@H](CO)O1)c1ccccc1 | 9 | -3 | 0 | -5
CCOC(=O)Cn1c(-c2ccc(OC)cc2)c(-c2ccc(OC)cc2)nnc1=O | · | -22* | 0 | 26
Cc1ccc(NC(=O)CN(C)CC(=O)Nc2ccc(N3CCOCC3)cc2)cc1F | -5 | -21* | · | 1
CO[C@H]1CN(C)C(=O)c2ccc(NC(=O)c3ccc4c(c3)OCO4)cc2OC[C@@H](C)N(CC2CC2)C[C@@H]1C | -1 | 3 | 0 | 1
C[C@H](CO)N1C[C@H](C)[C@@H](CN(C)C(=O)CN(C)C)Oc2cc(-c3ccncc3)ccc2S1(=O)=O | 3 | 4 | 0 | 1
COC(=O)[C@]1(C)N[C@H](CN(C)S(=O)(=O)c2ccc(C(C)(C)C)cc2)[C@@H]2C(=O)N(C)C(=O)[C@@H]21 | · | -25* | · | -3
O=C(C[C@H]1CC[C@@H](NC(=O)C2CCOCC2)[C@H](CO)O1)NCc1ccncc1 | -2 | 2 | -2 | 13
CCCC#Cc1ccc([C@H]2[C@@H](CO)N3C(=O)CN(C(=O)CN4CCOCC4)C[C@H]23)cc1 | 18 | 3 | 0 | -15
CN1c2ccc(-c3cccc(C#N)c3)cc2[C@H]2[C@H](CCN2C(=O)C2CC2)[C@@H]1CO | 12 | 1 | 0 | 10
C[C@@H]1CN([C@@H](C)CO)C(=O)c2cc(-c3ccccc3F)cnc2O[C@@H]1CN(C)C(=O)NC1CCCC1 | -1 | -2 | -1 | -11
C[C@H]1CN([C@@H](C)CO)C(=O)c2cc(NS(=O)(=O)c3ccc(F)cc3)ccc2O[C@@H]1CN(C)Cc1ccc(C(F)(F)F)cc1 | 1 | 1 | 0 | -1
O=C(C1=C[C@H](c2ccc3c(c2)Cc2ccccc2-3)C[C@H](OCCCCO)O1)N1CCCCC1 | · | · | · | -48
CCOCCCNC(=O)/C(C#N)=C/c1ccc(Cl)c([N+](=O)[O-])c1 | 90* | 14 | · | 65*
C[C@H](CO)N1C[C@H](C)[C@H](CN(C)Cc2ccccc2)OCc2ccccc2-c2c(n(C)c3ccccc23)C1=O | 1 | -9 | 0 | ·
COc1ccc2cc(C(=O)C3CCCN(C(=O)C4=NN(C)C(=O)CC4)C3)ccc2c1 (stereo unspecified) | 9 | -26* | · | ·
NS(=O)(=O)c1cccc(NC(=O)CSc2nnc(-c3ccccc3F)n2C2CC2)c1 | -4 | -29* | -1 | -4
Cc1nc(C(=O)NNC(=O)c2cccc(Cl)c2)c(C(F)(F)F)o1 | 12 | -27* | 0 | 2
O=c1oc2ccccc2c(N2CCCC2)c1[N+](=O)[O-] | -1 | 12 | · | -8
CCn1c(SCc2cccc(F)c2)nc2c(c1=O)SCC2 | -4 | -35* | 2 | 10
COc1ccc(N(C(=O)CSCC(=O)Nc2cc(C)on2)C(C(=O)NC2CCCCC2)c2ccc(O)c(O)c2)cc1 (stereo unspecified) | -5 | -18* | -1 | 17
